Data taken from ChEMBL document CHEMBL3352507, “Preparation and antimalarial activity of a novel class of carbohydrate-derived, fused thiochromans” (Eur J Med Chem, 2014).
pIC50: −log10 of the molar value.

Columns and labels:
[1] = Cytotoxicity against human WI38 cells after 48 hrs by SRB assay; type: cell-based; settings: WI-38, 48 h
Method in brief: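 WI-38 human fetal lung fibroblasts (passages 21–50) in EMEM with 10% FBS, 2 mM L-glutamine and gentamicin, at 37 °C and 5% CO2. Seeded at 10 000 cells/well, grown 24 h, then given compound in DMSO diluted in medium to 5 concentrations for 48 h. Cells were fixed with cold 50% TCA and stained with SRB, and dye was read at 540 nm. IC50 by non-linear regression against untreated controls.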

[2] = Cytotoxicity against human WI38 cells assessed as cell viability at 0.1 uM after 48 hrs by SRB assay; type: cell-based, WI-38; settings: read-out: Activity
Method in brief: (§1)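 WI-38 fibroblasts (passages 21–50) were seeded at 10 000 cells/well for 24 h, then exposed for 48 h to compound dissolved in DMSO and diluted in medium. Viable cells were fixed with cold 50% trichloroacetic acid and stained with sulforhodamine B. Bound dye was extracted with 10 mM Tris base and read at 540 nm. Viability relative to drug-free cells.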

Plasmodium falciparum [3] = assay: Antimalarial activity against Plasmodium falciparum 3D7 after 48 hrs by parasite lactate dehydrogenase assay; type: functional, organism-based; settings: 3D7, 48 h
Method in brief: (§2)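 Parasite survival read by parasite lactate dehydrogenase (pLDH) assay. Single-concentration prescreen at […]; compounds with 0–15% survival were taken to dose–response. Ten three-fold serial dilutions in triplicate, incubated 48 h in a gassed airtight box, developed with NBT/PES. IC50 from sigmoidal curve of % survival relative to control against log concentration.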

[4] = Cytotoxicity against human WI38 cells assessed as cell viability at 100 uM after 48 hrs by SRB assay; type: cell-based, WI-38; settings: read-out: Activity; method in brief: as §1
Plasmodium falciparum [5] = assay: Antimalarial activity against Plasmodium falciparum FCR3 after 48 hrs by parasite lactate dehydrogenase assay; type: functional, organism-based; settings: FCR3, 48 h; method in brief: as §2
[6] = Cytotoxicity against human WI38 cells assessed as cell viability at 10 uM after 48 hrs by SRB assay; type: cell-based, WI-38; settings: read-out: Activity; method in brief: as §1
[7] = Cytotoxicity against human WI38 cells assessed as cell viability at 0.01 uM after 48 hrs by SRB assay; type: cell-based, WI-38; settings: read-out: Activity; method in brief: as §1
[8] = Cytotoxicity against human WI38 cells assessed as cell viability at 1 uM after 48 hrs by SRB assay; type: cell-based, WI-38; settings: read-out: Activity; method in brief: as §1

Row | pIC50 (Plasmodium falciparum [3]) | pIC50 (Plasmodium falciparum [5]) | SMILES | pIC50 [1] | viability at 48 h, 0.1 µM [2] [%] | viability at 48 h, 100 µM [4] [%] | viability at 48 h, 10 µM [6] [%] | viability at 48 h, 0.01 µM [7] [%] | viability at 48 h, 1 µM [8] [%]
1 | 5.63 | 5.71 | Cc1ccc2c(c1)[C@H]1O[C@H](COCc3ccccc3)[C@@H](OCc3ccccc3)[C@H](OCc3ccccc3)[C@H]1CS2(=O)=O | < 4.00 | 95.7 | 68.5 | 91.7 | 99.5 | 94.6
2 | 5.38 | 5.56 | Cc1cccc2c1[S@@+]([O-])C[C@@H]1[C@@H](OCc3ccccc3)[C@H](OCc3ccccc3)[C@@H](COCc3ccccc3)O[C@H]21 | < 4.00 | 99.5 | 67.1 | 84.7 | 102 | 99.2
3 | 5.56 | 5.58 | COc1ccc2c(c1)[C@H]1O[C@H](COCc3ccccc3)[C@@H](OCc3ccccc3)[C@H](OCc3ccccc3)[C@H]1C[S@+]2[O-] | < 4.00 | 100 | 79.9 | 95.8 | 99.8 | 97.4
